Reference: ChEMBL document CHEMBL1150564, “Isoterchebulin and 4,6-O-isoterchebuloyl-D-glucose, novel hydrolyzable tannins from Terminalia macroptera” (J Nat Prod, 2001)
≈ marks a conversion by molar mass, not a printed value. Calls of active or inactive are those of the source. No cut-off for these calls is given here.

Key:
[1] = system: Bacillus subtilis; test: Antibacterial activity against Bacillus subtilis by microdilution assay; format: functional
Method in brief: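 Broth microdilution against B. subtilis, samples serially twofold diluted from a 1024 µg/mL start, two replicates per concentration. MIC recorded. Cefotaxim served as positive control. Afterwards, bacteria treated at the MIC were replated on drug-free HNB agar to tell bacteriostatic from bactericidal action.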

[2] = system: 5637; test: Cytotoxicity against human 5637 cells; format: functional; conditions: read-out: LC50 (the source's name)
[3] = system: Pseudomonas fluorescens; test: Antibacterial activity against Pseudomonas fluorescens at 1024 ug/ml; format: functional, organism-based
Method in brief: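 Broth microdilution against P. fluorescens, samples serially twofold diluted from a top concentration of 1024 µg/mL, two replicates per concentration. Cefotaxim served as positive control.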

[4] = system: Biomphalaria glabrata; test: Molluscicidal activity against Biomphalaria glabrata; format: functional
[5] = Toxicity against Oreochromis mossambicus assessed as mortality at 75 ug/ml; format: organism-based; conditions: in vivo, read-out: Activity
Method in brief: (§1)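 Tilapia (Oreochromis mossambicus) exposed to the compound in water at 50 or 75 µg/mL. Read-out is percent fish mortality.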

[6] = Toxicity against Oreochromis mossambicus assessed as mortality at 50 ug/ml; format: organism-based; conditions: in vivo, read-out: Activity; method in brief: as §1
[7] = system: Caenorhabditis elegans; test: Nematicidal activity against Caenorhabditis elegans at 100 ug/ml; format: functional, organism-based
Method in brief: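 Caenorhabditis elegans exposed to compound at 50 and 100 µg/mL (n = 60, two replicates per concentration). Scored by increase in worm number and worm movement, graded on a + scale. Pyrantel embonate at 50 µg/mL served as positive control.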

| SMILES | MIC [1] | Activity [3] | further results |
| --- | --- | --- | --- |
| [H][C@@]12COC(=O)c3cc(O)c(O)c(O)c3Oc3c(O)cc4c(=O)oc5c(O)c(O)c(c6c(=O)oc3c4c56)-c3c(cc(O)c(O)c3O)C(=O)O[C@@]1([H])[C@H](O)[C@@H](O)C(O)O2 (stereo partly drawn) | 8 mg/L (≈ 10.2 µM) | – | – |
| O=C1O[C@H]2[C@H](O)[C@@H](CO)OC(O)[C@@H]2OC(=O)c2cc(O)c(O)c(O)c2-c2c1cc(O)c(O)c2O (stereo partly drawn) | – | inactive | CC50 [2]: 84.7 µM; Activity [1]: inactive |
| O=C(O[C@H]1C(O)O[C@@H]2COC(=O)c3cc(O)c(O)c(O)c3-c3c(O)c(O)c4oc(=O)c5c(c(O)c(O)c6oc(=O)c3c4c65)-c3c(cc(O)c(O)c3O)C(=O)O[C@H]2[C@@H]1O)c1cc(O)c(O)c(O)c1 (stereo partly drawn) | 8 mg/L (≈ 8.56 µM) | inactive | – |
| O=C1OC[C@H]2OC(O)[C@H](O)[C@@H](O)[C@@H]2OC(=O)c2cc(O)c(O)c(O)c2-c2c(O)c(O)c3oc(=O)c4cc(O)c(c5oc(=O)c2c3c54)Oc2c1cc(O)c(O)c2O (stereo partly drawn) | – | inactive | – |
| [H][C@@]12OC(=O)c3cc(O)c(O)c(O)c3-c3c(O)c(O)c4oc(=O)c5cc(O)c(c6oc(=O)c3c4c65)Oc3c(cc(O)c(O)c3O)C(=O)OC[C@@]1([H])OC(O)[C@]1([H])OC(=O)c3cc(O)c(O)c(O)c3-c3c(cc(O)c(O)c3O)C(=O)O[C@@]21[H] (stereo partly drawn) [ISOTERCHEBULIN] | 8 mg/L (≈ 7.38 µM) | inactive | LC100 [4]: 60 µg/mL; mortality at 75 ug/ml [5]: 10%; mortality at 50 ug/ml [6]: 10%; Activity [7]: Active |
| O=C1O[C@H]([C@@H]2OC(=O)c3cc(O)c(O)c(O)c3-c3c(O)c(O)c4oc(=O)c5c(c(O)c(O)c6oc(=O)c3c4c65)-c3c(cc(O)c(O)c3O)C(=O)OC[C@H]2O)[C@@H]2OC(=O)c3c(c(O)c(O)c(O)c3[C@H]2O)-c2c1cc(O)c(O)c2O [PUNICACORTEIN C] | 16 mg/L (≈ 14.8 µM) | inactive | CC50 [2]: 41.4 µM |
| O=C(OC[C@H]1OC(O)[C@H](O)[C@@H](O)[C@@H]1OC(=O)c1cc(O)c(O)c(O)c1-c1c(O)c(O)c2oc(=O)c3cc(O)c(O)c4oc(=O)c1c2c43)c1cc(O)c(O)c(O)c1 (stereo partly drawn) [TERFLAVIN B] | 64 mg/L (≈ 81.6 µM) | inactive | – |

Continued, in another order:

| MIC [1] | SMILES | Activity [3] | further results |
| --- | --- | --- | --- |
| 2 mg/L (≈ 4.39 µM) | CO/N=C(\C(=O)N[C@@H]1C(=O)N2C(C(=O)O)=C(COC(C)=O)CS[C@H]12)c1csc(N)n1 [CEFOTAXIME] | – | – |
| 32 mg/L (≈ 29.5 µM) | O=C1O[C@@H]2[C@@H](OC(=O)c3cc(O)c(O)c(O)c3-c3c1cc(O)c(O)c3O)[C@H](O)O[C@@H]1COC(=O)c3cc(O)c(O)c(O)c3-c3c(O)c(O)c4oc(=O)c5c(c(O)c(O)c6oc(=O)c3c4c65)-c3c(cc(O)c(O)c3O)C(=O)O[C@@H]21 [PUNICALAGIN] | inactive | – |
| 64 mg/L (≈ 58.9 µM) | O=C(OC[C@H]1OC(O)[C@@H]2OC(=O)c3cc(O)c(O)c(O)c3-c3c(cc(O)c(O)c3O)C(=O)O[C@H]2[C@@H]1OC(=O)c1cc(O)c(O)c(O)c1-c1c(O)c(O)c2oc(=O)c3cc(O)c(O)c4oc(=O)c1c2c43)c1cc(O)c(O)c(O)c1 (stereo partly drawn) [TERFLAVIN A] | inactive | – |
